ChEMBL document CHEMBL1255244, “Antimycobacterial Activity and Mechanism of Action of NAS-91” (2008)
In brackets after ≈: the same amount, converted by molar mass. Activity calls are given as the source filed them. The rule behind the calls is not given here.

Key:
BCG 1173P2 = assay: Inhibition of delta-9 desaturase activity in Mycobacterium bovis BCG 1173P2 cell extract assessed as inhibition of oleic acid synthesis at 10 to 100 ug/ml after 1 hr in presence of NADPH and [1-14C]stearoyl-CoA; format: cell-free; conditions: Mycobacterium bovis BCG str. Pasteur 1173P2
In short: (§1)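 Cell-free assay. BCG grown in Sauton's with 20 µg/ml FeSO4, French-press lysed in 0.25 M sucrose. 1 mg lysate, 1 µmol NADPH, phosphate buffer pH 7.2, in 1 ml. Inhibitor preincubated 10 min at 37°C, then 0.25 µCi [1-14C]stearoyl-CoA added, 37°C 1 h. Saponified, methylated, [14C]oleate band scraped and counted. Triplicates, one of two experiments, mean ± SEM.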

[1] = system: Mycobacterium tuberculosis; assay: Antimycobacterial activity against Mycobacterium tuberculosis H37Rv at 10 ug/ml after 15 to 20 days by agar proportion method; format: functional
In short: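 Agar proportion method. H37Rv grown in 7H9 at 37°C with shaking to OD600 1.0. Diluted log-phase culture giving about 1,000 CFU plated on 7H11+OADC control and drug-containing plates, incubated 37°C.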

[2] = system: Mycobacterium bovis BCG str. Pasteur 1173P2; assay: Antimycobacterial activity against Mycobacterium bovis BCG 1173P2 assessed as inhibition of mycolic acid biosynthesis; format: functional
In short: (§2)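 Mid-log BCG in Sauton's medium, drug at 37°C for 8 h, then 1 µCi/ml [2-14C]acetate for 16 h. Cells PBS-washed, hydrolysed in 15% tetrabutylammonium hydroxide at 100°C overnight, methylated with CH3I. TLC: MAME bands scraped and counted; FAMEs (50,000 cpm) on reverse-phase TLC, chloroform-methanol 2:3. INH 1 µg/ml positive control. Triplicates, one of three experiments, mean ± SEM.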

[3] = system: Mycobacterium bovis BCG str. Pasteur 1173P2; assay: Antimycobacterial activity against Mycobacterium bovis BCG 1173P2 assessed as inhibition of oleic acid methyl ester synthesis at 100 ug/ml after 8 hrs; format: functional
In short: (§3)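 BCG in Sauton's medium, drug 8 h, then [14C]acetate labelling for 16 h. Methyl esters resolved by 2-D TLC: first dimension without silver, hexane-ethyl acetate 19:1 run twice; then silver nitrate layer, petroleum ether-diethyl ether 17:3 run three times. Triplicates, one of three experiments, mean ± SEM, Student's t test.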

[4] = system: Mycobacterium bovis BCG str. Pasteur 1173P2; assay: Antimycobacterial activity against Mycobacterium bovis BCG 1173P2 assessed as inhibition of FAS-2 activity at 5 ug/ml after 8 hrs; format: functional; in short: as §2
[5] = Antimycobacterial activity against Mycobacterium bovis BCG 1173P2; format: functional, Mycobacterium bovis BCG str. Pasteur 1173P2; conditions: Mycobacterium tuberculosis variant bovis BCG
In short: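 M. bovis BCG on Middlebrook 7H11 agar with OADC and increasing inhibitor concentrations. Serial 10-fold dilutions of actively growing culture plated, 37°C for 10 to 14 days.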

[6] = system: Mycobacterium bovis BCG str. Pasteur 1173P2; assay: Antimycobacterial activity against Mycobacterium bovis BCG 1173P2 assessed as inhibition of mycolic acid biosynthesis at 100 ug/ml after 8 hrs; format: functional; design: scale not given: the % may be the effect or the level left; in short: as §2
BCG = assay: Inhibition of delta-9 desaturase activity in Mycobacterium bovis BCG cell extract 1173P2 assessed as inhibition of oleic acid synthesis at 25 ug/ml after 1 hr in presence of NADPH and [1-14C]stearoyl-CoA; format: cell-free; design: scale not given: the % may be the effect or the level left; conditions: Mycobacterium bovis BCG str. Pasteur 1173P2; in short: as §1
[7] = system: Mycobacterium bovis BCG str. Pasteur 1173P2; assay: Antimycobacterial activity against Mycobacterium bovis BCG 1173P2 assessed as inhibition of oleic acid methyl ester synthesis after 8 hrs; format: functional; in short: as §3
[8] = system: Mycolicibacterium smegmatis; assay: Antimycobacterial activity against Mycobacterium smegmatis at 100 ug/ml after 15 to 20 days by agar proportion method; format: functional, organism-based

| Structure (SMILES) | Activity (BCG 1173P2) | Activity [1] | Activity [2] | Activity [3] | Activity [4] | MIC [5] | Activity [6] | Activity (BCG) | Activity [7] | Activity [8] |
| --- | --- | --- | --- | --- | --- | --- | --- | --- | --- | --- |
| Oc1ccc(Cl)cc1Oc1ccc(Cl)c2cccnc12 | Dose-dependent effect | 99% | Active | Active | Active | 10 µg/mL (≈ 32.7 µM) | 55% | 75% | Dose-dependent effect | inactive |
| O=C(CC(=O)C(F)(F)F)c1ccc([N+](=O)[O-])cc1 | – | – | – | Active | – | 50 µg/mL (≈ 191 µM) | – | 25% | Dose-dependent effect | – |
